GC-B act: human GC-B receptor activators, primary screen, HEK293 GC-B cells, cGMP TR-FRET, EC30 CNP; Atrial natriuretic peptide receptor 2 (Homo sapiens), P20594; 0% at EC30 CNP, 100% saturating CNP; activation, % at 10 µM; 370,000 compounds, 0.11% hits; AID 1920062, 2024;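 active means activation at 10 µM reaching about 35% in either raw or pattern-adjusted values, limit read from the data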
Lipid droplet: inhibitors of hepatocyte lipid droplet formation, primary screen, imaging, high-throughput imaging, BODIPY stain; AML12 mouse hepatocytes, oleate lipid droplets; inhibition, % at 6.5 µM; 240,000 compounds, 0.4% hits; AID 1656, 2009;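 active means lipid droplet intensity inhibited by at least 50%, with more than 500 cells counted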
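Assay system: AML12 hepatocytes (mouse) / Also added: 100 µM oleic acid challenge / Times: overnight treatment with compound plus oleate / Detection: high-content imaging of BODIPY-stained droplets and DAPI nuclei / Evaluation: % inhibition of lipid droplet signal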
NR3A LBD binder: binders of NR3A ligand-binding domain, primary screen, biophysical, differential scanning fluorimetry, uHTS | Tm shift relative to glycine control, % at 25 µM | 340,000 compounds, 2.5% hits | NR3A LBD differential scanning fluorimetry, Tm shift; 0% = protein alone, 100% = glycine-bound protein | Glutamate receptor ionotropic, NMDA 3A (GRIN3A) ligand-binding domain;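 active means melting temperature shift of at least 10% of the positive control shift, at one fixed dose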
aDG glyco up: activators of alpha-DG glycosylation, primary screen, uHTS, Pro5-aDG cells, AlphaScreen; alpha-DG glycosylation AlphaScreen (IIH6); 0% Pro5, 100% B10-LARGE cell signal; 360,000 compounds, 0.22% hits; activation, % at 10 µM;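 active means activation of at least 8% versus controls, or a plate z-score of at least 8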;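 further: Pro5 are CHO cells carrying HIG-tagged alpha-DG that lacks glycosylation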
GASC-1 inh: inhibitors of GASC-1 histone demethylase, primary screen, biochemical, fluorescence, DELFIA europium; GST-JMJD2C(1-420) H3K9me3 demethylation; inhibition, % at 2.35 µM; Lysine-specific demethylase 4C (Homo sapiens), Q9H3R0; 330,000 compounds, 0.069% hits;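 active means more than half of a compound's replicate wells show inhibition beyond 50%, single wells judged on their own value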;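 further: signal counts dimethyl H3K9 product captured on neutravidin plate; 0% = median of DMSO wells and 100% = 0.3 times that DMSO median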
NPR1 activator: GC-A stimulated cGMP production enhancers – HEK293 GC-A cells, cGMP TR-FRET, EC30 ANP, primary screen. Atrial natriuretic peptide receptor 1 (Homo sapiens), P16066. 0% at EC30 ANP, 100% saturating ANP. activation, % at 10 µM. 370,000 compounds, 0.14% hits; in the data active means activation above about 40%
Target sequence (P16066 whole entry, looked up): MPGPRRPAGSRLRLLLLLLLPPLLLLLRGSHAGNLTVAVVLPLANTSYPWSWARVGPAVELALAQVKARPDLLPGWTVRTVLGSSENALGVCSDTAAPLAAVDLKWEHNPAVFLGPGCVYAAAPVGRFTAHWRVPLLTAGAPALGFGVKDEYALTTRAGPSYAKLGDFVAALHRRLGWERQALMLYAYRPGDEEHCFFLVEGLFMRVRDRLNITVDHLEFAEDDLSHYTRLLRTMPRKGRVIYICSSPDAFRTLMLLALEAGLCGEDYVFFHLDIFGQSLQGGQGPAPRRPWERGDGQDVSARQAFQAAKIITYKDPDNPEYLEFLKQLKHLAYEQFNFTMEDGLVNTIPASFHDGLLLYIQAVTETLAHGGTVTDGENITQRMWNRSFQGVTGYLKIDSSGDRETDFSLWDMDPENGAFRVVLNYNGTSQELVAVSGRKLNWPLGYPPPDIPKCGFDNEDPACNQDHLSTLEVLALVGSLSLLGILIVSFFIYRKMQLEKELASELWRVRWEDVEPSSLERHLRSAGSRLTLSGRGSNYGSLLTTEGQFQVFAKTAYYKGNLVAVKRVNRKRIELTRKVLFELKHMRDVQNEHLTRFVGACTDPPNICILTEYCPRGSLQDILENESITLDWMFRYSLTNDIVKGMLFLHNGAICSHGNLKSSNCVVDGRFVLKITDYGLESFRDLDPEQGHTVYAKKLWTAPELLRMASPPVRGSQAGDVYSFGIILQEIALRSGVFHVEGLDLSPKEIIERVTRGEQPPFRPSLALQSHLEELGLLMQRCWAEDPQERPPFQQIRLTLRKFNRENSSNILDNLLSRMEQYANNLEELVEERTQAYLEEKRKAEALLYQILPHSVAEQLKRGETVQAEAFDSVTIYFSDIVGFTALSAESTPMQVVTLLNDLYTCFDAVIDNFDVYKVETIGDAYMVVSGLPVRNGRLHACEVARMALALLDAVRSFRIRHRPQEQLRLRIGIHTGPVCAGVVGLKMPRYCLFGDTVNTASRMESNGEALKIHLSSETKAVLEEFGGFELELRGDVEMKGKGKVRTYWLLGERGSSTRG
The depositor's hits bear a star; . = not tested or not shown. This is a sample that favours compounds with a hit; in the whole collection about 3% have one here.

SMILES	GC-B act	Lipid droplet	NR3A LBD binder	aDG glyco up	GASC-1 inh	NPR1 activator
CCCOc1ccc(-c2c(C(=O)N/N=C/c3ccc(OC)cc3)nnn2-c2nonc2N)cc1	6	-20	10*	0	7	1
C=CCc1cccc(/C=N/NC(=O)CCC(=O)Nc2ccc(C)cc2)c1O	-1	-10	14*	1	6	3
O=C(O)C(Cc1ccccc1)N1C(=O)/C(=C/c2ccccc2)SC1=S (stereo unspecified)	0	18	12*	0	-2	4
O=C(/C=C(\Nc1ccc(F)cc1)c1ccccc1)c1ccccc1	-3	.	.	.	.	-6
O=C(Nn1c(SCc2cccc([N+](=O)[O-])c2)nc2ccccc2c1=O)c1ccccc1	0	-12	1	0	-2	1
CCOc1ccccc1N1CCN(C(=O)CCNS(=O)(=O)c2ccccc2F)CC1	5	.	41*	0	10	0
CC(C)Cc1csc(NC(=O)c2ccc(Cl)cc2)c1C(=O)O	4	8	-10	0	9	-1
N#Cc1ccc(S(=O)(=O)N2CCCc3nc(-c4ccc(Br)cc4)ccc32)cc1	0	.	.	.	.	-3
CC1CN=C(c2cccn2Cc2ccc(F)cc2Cl)O1 (stereo unspecified)	-4	.	12*	0	19	3
CCSc1cc(N2CCCC2)nc(-c2ccc(C)cc2)n1	-6	19	15*	0	-4	-6
N#CCC[C@@H]1CC[C@]2(CCCN(C(=O)c3cccnc3)C2)O1	-6	.	.	.	.	4
COc1ccccc1N=Cc1c(C)c(C#N)c2[nH]c3ccccc3n2c1=O	4	12	-24	0	58*	5
Cn1c(CC(=O)Nc2ccc(Cl)c(Cl)c2)n[nH]c1=S	-3	21	1	0	9	-5
Cc1ccc(NC(=O)CCCSc2nc3ccccc3[nH]2)cc1	-5	-2	-4	1	0	-3
COc1ccccc1OCCOCCOc1c(C)cc(C)cc1Br	0	-34	3	0	-18	-3
CSc1ccccc1OCc1cc(C(=O)NCCn2nc(C)cc2C)no1	4	-14	-1	0	-17	5
CC(C)(C)c1ccc(OCc2ccc(C(=O)N/N=C/c3ccc(O)c(O)c3)cc2)cc1	-1	23	24*	0	14	-9
COc1ccc(N(CC(=O)NCc2ccc(F)cc2)C(=O)Cn2nnc(-c3ccc(C)o3)n2)cc1OC	-6	29	-1	0	-15	-1
CC(C)n1nnnc1C1(C)CCCCC(=O)N1Cc1cccc(C(F)(F)F)c1 (stereo unspecified)	1	.	.	.	.	-2
CC(=O)Nc1cccc(NC(=O)CSc2nnc(NC(=O)c3ccco3)s2)c1	1	6	11*	0	1	0
Cc1ccccc1NCC(=O)N/N=C\C=C\c1cccc([N+](=O)[O-])c1	-3	1	15*	0	-2	-3
Cc1cccc(Cl)c1NC(=O)N(C)c1ccccc1	-16	.	.	.	.	-6
N=c1oc2cc(O)ccc2cc1C(=O)Nc1ccc(Cl)cc1	9	1	20*	0	-9	30
O=C(NCCc1ccc(F)cc1)Nc1ccc([N+](=O)[O-])cc1	-1	5	5	0	7	-1
CCOC(=O)c1c(N)sc(C(=O)Nc2ccc3c(c2)OCO3)c1C	1	0	28*	0	-17	2
SMILES	GC-B act	Lipid droplet	NR3A LBD binder	aDG glyco up	GASC-1 inh	NPR1 activator
COc1ccc(NS(=O)(=O)c2ccc(OC)c(NC(=O)CCC3CCCC3)c2)cc1	5	9	32*	0	-2	-3
N#Cc1c(C#N)c(SSc2c(C#N)c(C#N)c(N)n2-c2ccccc2)n(-c2ccccc2)c1N	55*	.	8	1	.	-8
O=C(CN1c2ccccc2Sc2ccccc21)N/N=C/c1ccc(Cl)cc1Cl	3	13	15*	0	-4	-4
COCCN1Cc2cc(C(=O)OC)c3c(c2C1=O)c1cc(F)ccc1n3S(=O)(=O)c1cccc(C)c1	-2	.	.	.	.	-6
N#Cc1c(N)nc2c(c1-c1ccncc1)CCCCCC2	3	.	36*	0	-4	2
O=C(c1cc(Cl)ccc1F)N1CCCC(c2nc(-c3cccs3)no2)C1 (stereo unspecified)	-1	.	.	.	.	0
CC(=O)N(C1=C(N)C(=O)c2ccccc2C1=O)c1ccccc1	6	-3	-3	4.1*	2	-8
CCCNc1c(NC(=O)c2ccc3c(c2)OCO3)c(=O)oc2ccccc12	1	-16	-1	0	5	0
COc1cc(-c2cc(NC=O)c3ncc(-c4ccccc4)n3c2)cc(OC)c1OC	35*	.	.	0	.	24
COCCNC(=S)N(CCc1c(C)[nH]c2ccc(C)cc12)Cc1ccco1	-1	-16	-7	0	-41	-13
CC1(C)CC2(CCCN(C(=S)Nc3ccccc3)C2)CCO1 (stereo unspecified)	0	6	3	0	22	3
COc1ccc(C2CC(c3cccc(C(F)(F)F)c3)=NN2c2ccc(S(N)(=O)=O)cc2)cc1 (stereo unspecified)	1	.	28*	3	.	7
NC(=O)c1ccccc1NS(=O)(=O)c1cccs1	1	-4	1	1	-7	-3
CN1N=C(c2ccc(Cl)cc2)CC(c2ccc(Cl)cc2)C1=O (stereo unspecified)	-5	5	2	0	-4	-6
O=C(N/N=C/c1c(O)ccc2ccccc12)c1cccc(C(F)(F)F)c1	-5	0	21*	1	-4	-5
COc1cccc(C(=O)Nc2cccc(NC(=O)c3cccs3)c2)c1	-1	-16	17*	2	3	-2

Screening data (PubChem BioAssay)
